Assay results reported in ChEMBL document CHEMBL1149792, “Synthesis and adenosine receptor binding studies of some novel triazolothienopyrimidines” (Eur J Med Chem, 2008).

Columns and labels:
[1] = target: T1, Adenosine receptor A1 (Rattus norvegicus) (UniProt P25099); experiment: Inhibition of rat adenosine A1 receptor at 1 uM
T1 sequence (whole entry): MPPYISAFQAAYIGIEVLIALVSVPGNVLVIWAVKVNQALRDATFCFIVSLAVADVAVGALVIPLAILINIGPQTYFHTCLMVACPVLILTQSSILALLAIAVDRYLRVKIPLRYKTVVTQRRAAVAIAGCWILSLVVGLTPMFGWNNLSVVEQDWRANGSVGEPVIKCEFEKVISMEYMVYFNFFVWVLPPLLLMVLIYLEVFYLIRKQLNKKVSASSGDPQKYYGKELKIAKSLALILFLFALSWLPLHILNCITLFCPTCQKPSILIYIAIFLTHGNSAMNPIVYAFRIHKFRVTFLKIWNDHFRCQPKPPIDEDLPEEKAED
How it was run: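 Single-concentration screen measured as percent inhibition of [3H]CCPA (0.5 nM) binding to rat cortical membranes, run at room temperature for 90 min with 2.5% DMSO final. Nonspecific binding was defined with 2-chloroadenosine. Separation was by GF/B filtration, with scintillation counting of bound radioactivity.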

[2] = target: T2, Adenosine receptor A1 (Rattus norvegicus, UniProt P25099); experiment: Displacement of [3H]CCPA from rat adenosine A1 receptor
T2 sequence (P25099 whole entry): T1 sequence (whole entry)
How it was run: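 Rat brain cortical membranes (from frozen rat brains) were incubated with [3H]CCPA at 0.5 nM at room temperature for 90 min. Compounds were added from DMSO stocks, giving 2.5% DMSO final. 2-Chloroadenosine defined nonspecific binding. Bound radioactivity was separated by GF/B filtration and counted by scintillation. Compounds giving over 20% inhibition in the single-concentration screen were tested at six concentrations to derive Ki.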

How did the inhibition [1] turn out when O=C(c1ccccc1)c1nc2sc3c(c2c2n[nH]c(=S)n12)CCCC3 was run?
The inhibition was 0%.

How did the inhibition [1] turn out when S=c1[nH]nc2c3c4c(sc3nc(-c3ccccc3)n12)CCCC4 was run?
The inhibition was 0%.

With Cc1nc2sc3c(c2c2n[nH]c(=S)n12)CCCC3 as the compound, how does the inhibition [1] read?
The inhibition was 26%.

What about the Ki [2] of the same compound?
Its Ki is 4400 nM.

How did the inhibition [1] turn out when S=c1[nH]nc2c3c4c(sc3nc(-c3ccncc3)n12)CCCC4 was run?
The inhibition was 0%.

Cc1sc2nc(C(=O)c3ccccc3)n3c(=S)[nH]nc3c2c1C was tested. Which inhibition [1] did it give?
The inhibition was 0%.

Cc1sc2nc(C)n3c(=S)[nH]nc3c2c1C was tested. Which inhibition [1] did it give?
Its inhibition is 4%.

For CCc1nc2sc(C)c(C)c2c2n[nH]c(=S)n12, which inhibition [1] is on record?
Its inhibition is 21%.

And the Ki [2]?
Its Ki is 2100 nM.

Which inhibition [1] does the source give for Cc1sc2nc(-c3ccccc3)n3c(=S)[nH]nc3c2c1C here?
The inhibition was 0%.

With CCCc1nc2sc3c(c2c2n[nH]c(=S)n12)CCCC3 as the compound, how does the inhibition [1] read?
The inhibition was 0%.

With CCCc1nc2sc(C)c(C)c2c2n[nH]c(=S)n12 as the compound, how does the inhibition [1] read?
Its inhibition is 13%.

CCc1nc2sc3c(c2c2n[nH]c(=S)n12)CCCC3 was tested. Which inhibition [1] did it give?
The inhibition was 56%.

And the Ki [2]?
Its Ki is 1170 nM.
